The values below come from ChEMBL document CHEMBL1153110, “Optimization of (4,4-difluoro-1,2,3,4-tetrahydro-5H-1-benzazepine-5-ylidene)acetamide derivatives as arginine vasopressin V2 receptor agonists and discussion of their binding modes” (Bioorg Med Chem, 2009).

By Ki is commonly meant the equilibrium dissociation constant of an inhibitor or competing ligand from its target. In general, EC50 refers to the midpoint of the concentration-response curve. For orientation: ED50 means the dose that gives a 50% effect, or the effect in half of the subjects.

One test has as its target Vasopressin V1a receptor (Homo sapiens, UniProt P37288). As to the kind of experiment: Displacement of [3H]vasopressin from human vasopressin V1A receptor expressed in CHO cells by microplate scintillation counting. In kind it is cell-based. (In general: Displacement assays read how much labelled ligand stays bound in the presence of the test substance.)
The target of test [1] is T1, Vasopressin V2 receptor (Homo sapiens, UniProt P30518). In words: Intrinsic activity at human vasopressin V2 receptor expressed in CHO cells assessed as cAMP accumulation by HTRF assay relative to AVP. The class given is functional, cell-based. The essentials: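 Intrinsic activity was measured in the cAMP HTRF assay in human V2-CHO cells: 24 h serum-free, then 10 min at 37 °C with 1 mmol/L IBMX. It is the compound's maximal response as a percentage of the maximal AVP response (100%). Assays were run in triplicate.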
(In general: Changes in cAMP serve as a functional read-out for many G protein-coupled receptors.)

Test [2] has as its target Vasopressin V1a/V2 (Homo sapiens) (UniProt P30518+P37288). In words: Selectivity ratio of Ki for human vasopressin V1A receptor to Ki for human vasopressin V2 receptors.
The target in test [3] is T1, Vasopressin V2 receptor. In words: Agonist activity at human vasopressin V2 receptor expressed in CHO cells assessed as cAMP accumulation by HTRF assay. The class given is functional, cell-based. Put shortly:
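CHO cells with human V2 receptor were grown to subconfluence and serum-starved for 24 h. They were then exposed to test compound for 10 min at 37 °C in α-MEM with 1 mmol/L IBMX and 0.1% BSA, and lysed in PBS with 0.2% Triton X-100. cAMP was read by HTRF. EC50 is the concentration giving 50% of the maximal AVP response. Triplicate.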

The target in test [4] is T1, Vasopressin V2 receptor. In words: Displacement of [3H]vasopressin from human vasopressin V2 receptor expressed in CHO cells by microplate scintillation counting. In kind it is cell-based. Put shortly: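 Membranes came from human V2-expressing CHO cells: hypotonic lysis, then centrifugation at 1000g and 35,000g at 4 °C. They were incubated with [3H]vasopressin at 0.91 nmol/L final in 50 mmol/L Tris-HCl pH 7.4, filtered on GF/B and washed with ice-cold Tris buffer. Retained radioactivity was scintillation counted. Assays were run in triplicate.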

In another test the test system is Rattus norvegicus. In words: Antidiuretic activity in water-loaded po dosed Wistar rat assessed as decrease in urinary excretion administered 15 mins prior to water loading measured up to 4 hrs. As to conditions: Urine. The class given is functional. Put shortly: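 Male Wistar rats (200–300 g) were pre-screened for at least 70% excretion of an oral water load. They were deprived of feed and water and dosed orally without anesthesia. Distilled water (30 mL/kg po) was given 15 min later, and urine was collected in metabolic cages for 4 h (n = 3–6). Excretion was expressed as % of the loaded volume. ED50, the dose lowering excretion to 50%, came from linear regression.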

Vasopressin V1a receptor, sequence (P37288 whole entry): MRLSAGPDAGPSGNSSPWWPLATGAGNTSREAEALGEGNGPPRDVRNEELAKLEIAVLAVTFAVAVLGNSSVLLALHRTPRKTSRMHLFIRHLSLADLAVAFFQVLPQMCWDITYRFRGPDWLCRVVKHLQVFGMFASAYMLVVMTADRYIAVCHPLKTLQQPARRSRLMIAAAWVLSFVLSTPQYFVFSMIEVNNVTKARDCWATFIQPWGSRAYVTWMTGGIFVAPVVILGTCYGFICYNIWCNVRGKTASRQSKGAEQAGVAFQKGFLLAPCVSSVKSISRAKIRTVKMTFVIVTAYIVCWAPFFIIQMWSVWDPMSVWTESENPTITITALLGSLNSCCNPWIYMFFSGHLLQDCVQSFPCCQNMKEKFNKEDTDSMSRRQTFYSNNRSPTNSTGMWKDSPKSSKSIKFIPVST
Vasopressin V1a/V2 (Homo sapiens), sequence (P30518 whole entry, looked up): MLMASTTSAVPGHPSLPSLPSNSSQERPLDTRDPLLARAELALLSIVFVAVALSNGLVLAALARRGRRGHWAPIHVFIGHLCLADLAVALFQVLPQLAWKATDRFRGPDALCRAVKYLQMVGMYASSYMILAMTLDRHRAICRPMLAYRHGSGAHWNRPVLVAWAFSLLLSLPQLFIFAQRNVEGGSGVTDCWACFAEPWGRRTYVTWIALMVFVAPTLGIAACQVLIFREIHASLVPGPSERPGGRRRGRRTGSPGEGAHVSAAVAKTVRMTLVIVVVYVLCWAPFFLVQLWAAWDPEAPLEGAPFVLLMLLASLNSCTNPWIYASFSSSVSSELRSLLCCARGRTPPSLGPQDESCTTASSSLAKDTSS
Vasopressin V1a/V2 (Homo sapiens), sequence (P37288 whole entry, looked up): as the sequence (P37288 whole entry) above
T1 sequence (P30518 whole entry): as the sequence (P30518 whole entry, looked up) above

Regarding `C[C@H]1CCN(c2ccc(C(=O)N3CCC(F)(F)/C(=C\C(=O)NCCO)c4ccccc43)c(C(F)(F)F)c2)C1`, the Ki amounted to 43 nM on Vasopressin V1a receptor and 14 nM at Vasopressin V2 receptor [4]. For the same molecule, the Intrinsic activity on Vasopressin V2 receptor [1] came to 111%. Also, in test [2], the Ratio Ki came to 3.1. In addition, the EC50 at Vasopressin V2 receptor [3] is 1 nM. Further, the ED50 in the test with Rattus norvegicus worked out at 0.012 mg/kg.
Consider `C[C@@H]1CCN(c2ccc(C(=O)N3CCC(F)(F)/C(=C\C(=O)NCCO)c4ccccc43)c(C(F)(F)F)c2)C1`, for which the Ki at Vasopressin V1a receptor was found to be 39 nM; on Vasopressin V2 receptor [4], 16 nM. Besides, at Vasopressin V2 receptor [1], the Intrinsic activity was 114%. The Ratio Ki in test [2] was 2.4. The EC50 on Vasopressin V2 receptor [3] amounted to 1 nM. The ED50 with Rattus norvegicus is 0.04 mg/kg.
On to `Cc1ccn(-c2ccc(C(=O)N3CCC(F)(F)/C(=C\C(=O)NCCO)c4ccccc43)c(Cl)c2)n1`, for which the Intrinsic activity on Vasopressin V2 receptor [1] came to 93.9%. Besides, the Ratio Ki in test [2] amounted to 2.9. The ED50 with Rattus norvegicus was 0.14 mg/kg.
Turning to `C[C@H]1CCN(c2ccc(C(=O)N3CCC(F)(F)/C(=C\C(=O)NCCO)c4ccccc43)c(Cl)c2)C1`, the Ki is 17 nM at Vasopressin V1a receptor and 14 nM at Vasopressin V2 receptor [4]. On Vasopressin V2 receptor [1], the Intrinsic activity was determined as 109%. For the same molecule, in test [2], the Ratio Ki was 1.2. The EC50 on Vasopressin V2 receptor [3] worked out at 0.98 nM.
Consider `Cc1ccn(-c2ccc(C(=O)N3CCC(F)(F)/C(=C\C(=O)NCCO)c4ccccc43)c(C(F)(F)F)c2)n1`, for which the Ki on Vasopressin V1a receptor was 170 nM; on Vasopressin V2 receptor [4] it was 78 nM. For the same molecule, at Vasopressin V2 receptor [1], the Intrinsic activity stood at 115%. The Ratio Ki in test [2] stood at 2.2. Moreover, the 50% effective concentration (EC50) at Vasopressin V2 receptor [3] turned out to be 2.4 nM. Moreover, the ED50 in the test on Rattus norvegicus was 0.2 mg/kg.
With `C[C@@H]1CCN(c2ccc(C(=O)N3CCC(F)(F)/C(=C\C(=O)NCCO)c4ccccc43)c(Cl)c2)C1`, the Ki at Vasopressin V1a receptor and at Vasopressin V2 receptor [4] was 13 nM in each case. In addition, the Intrinsic activity at Vasopressin V2 receptor [1] was 118%. Further, the Ratio Ki in test [2] was 1. Besides, the EC50 at Vasopressin V2 receptor [3] was 0.99 nM.
